Measurements published in the M2OR odorant receptor database.
Changes are numbered by the printed parent chain.

Key:
Conditions in all cases: stereoisomer not certain
OR9Q1 (Homo sapiens) = molecular target: T1, OR9Q1 (Homo sapiens) (UniProt Q8NGQ5)
T1 sequence (whole entry): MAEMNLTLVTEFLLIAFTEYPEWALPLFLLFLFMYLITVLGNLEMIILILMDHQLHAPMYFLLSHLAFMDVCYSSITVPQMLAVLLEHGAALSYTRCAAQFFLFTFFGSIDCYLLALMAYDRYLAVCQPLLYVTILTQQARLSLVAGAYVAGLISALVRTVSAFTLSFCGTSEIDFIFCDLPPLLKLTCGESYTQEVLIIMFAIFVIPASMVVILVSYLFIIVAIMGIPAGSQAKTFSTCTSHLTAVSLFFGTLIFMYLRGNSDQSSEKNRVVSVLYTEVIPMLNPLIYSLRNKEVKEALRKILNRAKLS
Outline: (§1)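 Whether a receptor–molecule pair is responsive (active) rests on the original authors' judgment that its measured signal was statistically different from baseline. Pairs without that judgment are non-responsive (inactive). Sources used varied assay methods, commonly transient luciferase assays in mammalian cell lines.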

OR9Q1 A83T = test system: T2, OR9Q1 A83T
T2 sequence (whole entry): T1 sequence (whole entry) with A83T
Outline: as §1

OR9Q2 (Homo sapiens) = molecular target: T3, OR9Q2 (Homo sapiens) (UniProt Q8NGE9)
T3 sequence (whole entry): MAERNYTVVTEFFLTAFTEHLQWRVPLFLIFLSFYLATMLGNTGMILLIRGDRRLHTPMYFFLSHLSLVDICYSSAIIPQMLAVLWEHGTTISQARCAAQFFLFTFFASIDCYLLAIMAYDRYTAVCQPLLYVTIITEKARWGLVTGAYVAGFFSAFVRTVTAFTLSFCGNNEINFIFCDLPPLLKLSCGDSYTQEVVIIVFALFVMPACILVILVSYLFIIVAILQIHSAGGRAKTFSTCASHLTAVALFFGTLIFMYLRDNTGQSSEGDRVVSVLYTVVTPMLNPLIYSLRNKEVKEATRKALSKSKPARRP
Outline: as §1

OR9Q2 C179R = test system: T4, OR9Q2 C179R
T4 sequence (whole entry): T3 sequence (whole entry) with C179R
Outline: as §1

Or10j5 (Mus musculus) = molecular target: T5, Or10j5 (Mus musculus) (UniProt Q62007)
T5 sequence (whole entry): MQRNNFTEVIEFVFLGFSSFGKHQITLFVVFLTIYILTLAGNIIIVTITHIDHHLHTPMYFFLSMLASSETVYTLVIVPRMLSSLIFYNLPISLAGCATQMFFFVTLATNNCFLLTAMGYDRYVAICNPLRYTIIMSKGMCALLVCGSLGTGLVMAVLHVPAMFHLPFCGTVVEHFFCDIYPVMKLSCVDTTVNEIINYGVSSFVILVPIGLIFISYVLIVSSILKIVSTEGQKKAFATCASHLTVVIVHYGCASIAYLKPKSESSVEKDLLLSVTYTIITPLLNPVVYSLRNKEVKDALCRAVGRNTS
Outline: as §1

Or1m1 (Mus musculus) = molecular target: T6, Or1m1 (Mus musculus) (UniProt Q8VFM9)
T6 sequence (whole entry): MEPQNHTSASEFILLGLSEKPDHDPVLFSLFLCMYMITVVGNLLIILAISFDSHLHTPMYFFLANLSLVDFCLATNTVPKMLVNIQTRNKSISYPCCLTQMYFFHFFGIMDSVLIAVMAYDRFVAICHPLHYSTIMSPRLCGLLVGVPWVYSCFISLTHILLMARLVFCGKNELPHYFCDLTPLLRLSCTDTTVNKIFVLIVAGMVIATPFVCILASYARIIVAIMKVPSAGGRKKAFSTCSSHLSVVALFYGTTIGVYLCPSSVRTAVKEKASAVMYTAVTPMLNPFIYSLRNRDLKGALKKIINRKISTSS
Outline: as §1

Or2c1 (Mus musculus) = molecular target: T7, Or2c1 (Mus musculus) (UniProt P23275)
T7 sequence (whole entry): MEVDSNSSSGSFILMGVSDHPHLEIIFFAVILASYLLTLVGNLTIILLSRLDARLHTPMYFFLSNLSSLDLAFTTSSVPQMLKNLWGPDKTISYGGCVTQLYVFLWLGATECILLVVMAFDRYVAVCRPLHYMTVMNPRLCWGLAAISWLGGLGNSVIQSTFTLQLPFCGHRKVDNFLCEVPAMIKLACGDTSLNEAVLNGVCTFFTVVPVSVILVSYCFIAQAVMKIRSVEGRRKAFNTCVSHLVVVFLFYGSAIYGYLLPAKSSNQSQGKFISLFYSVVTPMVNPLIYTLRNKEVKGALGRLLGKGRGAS
Outline: as §1

Or5ar1 (Mus musculus) = molecular target: T8, Or5ar1 (Mus musculus) (UniProt Q8VGS3)
T8 sequence (whole entry): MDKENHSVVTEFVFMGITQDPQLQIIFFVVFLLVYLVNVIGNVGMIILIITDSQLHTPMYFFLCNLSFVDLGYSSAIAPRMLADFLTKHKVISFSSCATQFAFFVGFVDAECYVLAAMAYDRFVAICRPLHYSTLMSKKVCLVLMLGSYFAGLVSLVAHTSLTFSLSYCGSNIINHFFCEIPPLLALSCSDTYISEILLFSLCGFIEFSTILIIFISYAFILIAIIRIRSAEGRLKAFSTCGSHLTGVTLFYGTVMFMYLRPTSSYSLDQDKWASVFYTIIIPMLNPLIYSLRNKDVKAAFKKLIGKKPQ
Outline: as §1

Or5p57 (Mus musculus) = molecular target: T9, Or5p57 (Mus musculus) (UniProt Q8VEZ0)
T9 sequence (whole entry): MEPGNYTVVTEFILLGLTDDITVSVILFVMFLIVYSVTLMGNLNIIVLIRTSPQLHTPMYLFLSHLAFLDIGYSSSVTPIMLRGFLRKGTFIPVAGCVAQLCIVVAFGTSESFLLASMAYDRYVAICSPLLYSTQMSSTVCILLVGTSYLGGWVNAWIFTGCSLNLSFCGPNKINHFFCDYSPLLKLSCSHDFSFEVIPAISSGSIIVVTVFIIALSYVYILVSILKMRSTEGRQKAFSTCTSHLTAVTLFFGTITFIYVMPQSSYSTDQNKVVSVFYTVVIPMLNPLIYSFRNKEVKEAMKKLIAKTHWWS
Outline: as §1

Or5p80 (Mus musculus) = molecular target: T10, Or5p80 (Mus musculus) (UniProt Q8VG42)
T10 sequence (whole entry): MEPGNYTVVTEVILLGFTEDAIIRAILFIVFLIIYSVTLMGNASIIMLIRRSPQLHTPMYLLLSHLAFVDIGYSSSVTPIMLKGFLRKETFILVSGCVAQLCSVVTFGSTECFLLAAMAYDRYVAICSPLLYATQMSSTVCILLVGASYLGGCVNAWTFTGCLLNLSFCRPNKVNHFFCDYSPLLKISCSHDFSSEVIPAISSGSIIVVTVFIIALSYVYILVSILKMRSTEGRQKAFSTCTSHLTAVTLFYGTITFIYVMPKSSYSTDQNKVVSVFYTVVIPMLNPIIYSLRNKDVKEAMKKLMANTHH
Outline: as §1

Or7a40 (Mus musculus) = molecular target: T11, Or7a40 (Mus musculus) (UniProt Q9JHB2)
T11 sequence (whole entry): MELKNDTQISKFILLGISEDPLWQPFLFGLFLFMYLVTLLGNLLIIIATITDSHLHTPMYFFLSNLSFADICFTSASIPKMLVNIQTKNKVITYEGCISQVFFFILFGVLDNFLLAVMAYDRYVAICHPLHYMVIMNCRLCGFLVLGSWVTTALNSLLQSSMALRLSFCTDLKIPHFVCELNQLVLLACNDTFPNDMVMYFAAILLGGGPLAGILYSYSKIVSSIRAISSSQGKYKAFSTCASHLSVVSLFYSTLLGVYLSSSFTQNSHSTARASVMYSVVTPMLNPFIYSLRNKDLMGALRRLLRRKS
Outline: as §1

Or5k16 (Mus musculus) = molecular target: T12, Or5k16 (Mus musculus) (UniProt Q7TS48)
T12 sequence (whole entry): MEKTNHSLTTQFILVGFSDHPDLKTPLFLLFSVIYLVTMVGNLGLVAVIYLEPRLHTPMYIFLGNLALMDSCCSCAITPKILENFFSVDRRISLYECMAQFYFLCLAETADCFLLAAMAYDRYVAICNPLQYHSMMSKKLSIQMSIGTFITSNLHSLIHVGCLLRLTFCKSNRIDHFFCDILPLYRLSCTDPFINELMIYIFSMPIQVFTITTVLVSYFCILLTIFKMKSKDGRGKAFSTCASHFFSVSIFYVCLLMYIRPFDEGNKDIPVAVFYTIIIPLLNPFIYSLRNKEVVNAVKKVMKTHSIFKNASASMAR
Outline: as §1

Or5an6 (Mus musculus) = molecular target: T13, Or5an6 (Mus musculus) (UniProt Q8VFV4)
T13 sequence (whole entry): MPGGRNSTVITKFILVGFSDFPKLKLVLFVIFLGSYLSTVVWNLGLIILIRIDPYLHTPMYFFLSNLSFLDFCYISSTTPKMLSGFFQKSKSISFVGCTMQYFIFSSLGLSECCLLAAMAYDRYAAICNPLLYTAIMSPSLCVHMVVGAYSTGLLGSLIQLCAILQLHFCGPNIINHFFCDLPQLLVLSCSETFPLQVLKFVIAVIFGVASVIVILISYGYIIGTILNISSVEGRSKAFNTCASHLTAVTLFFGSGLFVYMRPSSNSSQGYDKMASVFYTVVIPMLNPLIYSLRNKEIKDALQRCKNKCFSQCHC
Outline: as §1

Q8VF87 A279V = test system: Q8VF87 A279V
Outline: as §1

Q8VF87 E162D = test system: Q8VF87 E162D
Outline: as §1

Q8VF87 I202L = test system: Q8VF87 I202L
Outline: as §1

Measured: odorant receptor agonist call;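 further: active if original authors judged signal statistically different from baseline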

CCC1OC(C)=C(O)C1=O (stereo not drawn)
inactive: OR9Q1 (Homo sapiens) | OR9Q1 A83T | OR9Q2 (Homo sapiens) | OR9Q2 C179R

CCCCCCO
inactive: Or10j5 (Mus musculus) | Or1m1 (Mus musculus) | Or2c1 (Mus musculus) | Or5ar1 (Mus musculus) | Or5p80 (Mus musculus) | Or7a40 (Mus musculus)
active: Or5p57 (Mus musculus)

Cc1cnc(C)c(C)n1
inactive: OR9Q1 (Homo sapiens) | OR9Q1 A83T | OR9Q2 (Homo sapiens) | OR9Q2 C179R | Or5k16 (Mus musculus)

CCCCCCCCCCCC(=O)O
inactive: Or10j5 (Mus musculus)

CCCC(S)CCOC(C)=O (stereo not drawn)
inactive: OR9Q1 (Homo sapiens) | OR9Q1 A83T | OR9Q2 (Homo sapiens) | OR9Q2 C179R

CC(=O)c1c(C)c([N+](=O)[O-])c(C(C)(C)C)c([N+](=O)[O-])c1C
active: Or5an6 (Mus musculus)
inactive: OR9Q1 (Homo sapiens) | OR9Q2 (Homo sapiens)

O=C([O-])CCCCCCC(=O)[O-].[H+].[H+]
inactive: Or10j5 (Mus musculus) | Or1m1 (Mus musculus) | Or5ar1 (Mus musculus) | Or5p57 (Mus musculus)

CCCCCCCCCO
inactive: Or10j5 (Mus musculus) | Or1m1 (Mus musculus) | Or2c1 (Mus musculus) | Or5ar1 (Mus musculus) | Or5p57 (Mus musculus) | Or5p80 (Mus musculus) | Or7a40 (Mus musculus)

CCCCCCCCCCCO
inactive: Or10j5 (Mus musculus) | Or1m1 (Mus musculus) | Or5ar1 (Mus musculus)

CC1=C(O)C(=O)C(C)O1 (stereo not drawn)
inactive: OR9Q1 (Homo sapiens) | OR9Q1 A83T | OR9Q2 (Homo sapiens) | OR9Q2 C179R

CCC(S)C(C)CO (stereo not drawn)
inactive: OR9Q1 (Homo sapiens) | OR9Q2 (Homo sapiens) | Q8VF87 A279V | Q8VF87 E162D | Q8VF87 I202L

CCCCOC(=O)CCC
inactive: Or10j5 (Mus musculus)

O=C(O)CCCCBr
inactive: Or10j5 (Mus musculus) | Or5p57 (Mus musculus)

CCCCCCCCCCCC=O
inactive: Or10j5 (Mus musculus)

CCCCC(=O)O
inactive: Or10j5 (Mus musculus) | Or1m1 (Mus musculus) | Or2c1 (Mus musculus) | Or5ar1 (Mus musculus) | Or5p57 (Mus musculus) | Or5p80 (Mus musculus) | Or7a40 (Mus musculus)

CCCCCCCO
active: Or5p57 (Mus musculus)
inactive: Or10j5 (Mus musculus) | Or1m1 (Mus musculus) | Or2c1 (Mus musculus) | Or5ar1 (Mus musculus) | Or5p80 (Mus musculus) | Or7a40 (Mus musculus)

CCCCCCCCCCC(=O)O
inactive: Or10j5 (Mus musculus)

CC1CCCCCCCCCCCCC(=O)C1 (stereo not drawn)
inactive: OR9Q1 (Homo sapiens) | OR9Q2 (Homo sapiens)
active: Or5an6 (Mus musculus)

CCC1OC(=O)C(O)=C1C (stereo not drawn)
inactive: OR9Q1 (Homo sapiens) | OR9Q1 A83T | OR9Q2 (Homo sapiens) | OR9Q2 C179R
